This note sets out measurements from ChEMBL document CHEMBL1126974, “The effect of NMeTyr5 substitution in luteinizing hormone-releasing hormone antagonists” (J Med Chem, 1993).

≈ marks a conversion by molar mass, not a printed value. Non-standard residues stand in square brackets, D forms with d. Residues, ends and D or L forms follow the SMILES beside them. *: point of attachment. dNva(5-oxo-5-(4-MeOPh)) = COc1ccc(C(=O)CC[C@@H](N)C(=O)O)cc1; dPhe(4-Cl) = N[C@H](Cc1ccc(Cl)cc1)C(=O)O; d2Nal = N[C@H](Cc1ccc2ccccc2c1)C(=O)O; Lys(iPr) = CC(C)NCCCC[C@H](N)C(=O)O; NMeY = CN[C@@H](Cc1ccc(O)cc1)C(=O)O; dBta = N[C@H](Cc1csc2ccccc12)C(=O)O; dCit = NC(=O)NCCC[C@@H](N)C(=O)O; d3Pal = N[C@H](Cc1cccnc1)C(=O)O; Nicotinoyl = O=C(c1cccnc1)*

Data set [1] is described as follows: Solubility was determined in 5% dextrose, pH 4.5. Format: physicochemical. In outline: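 Solubility measured in 5% dextrose at pH 4.5, reported in mg/mL; some peptides measured as TFA salts, others as acetate salts.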
Data set [2] concerns the target T1, Gonadotropin-releasing hormone receptor (Rattus norvegicus, UniProt P30969).
T1 sequence (P30969 whole entry): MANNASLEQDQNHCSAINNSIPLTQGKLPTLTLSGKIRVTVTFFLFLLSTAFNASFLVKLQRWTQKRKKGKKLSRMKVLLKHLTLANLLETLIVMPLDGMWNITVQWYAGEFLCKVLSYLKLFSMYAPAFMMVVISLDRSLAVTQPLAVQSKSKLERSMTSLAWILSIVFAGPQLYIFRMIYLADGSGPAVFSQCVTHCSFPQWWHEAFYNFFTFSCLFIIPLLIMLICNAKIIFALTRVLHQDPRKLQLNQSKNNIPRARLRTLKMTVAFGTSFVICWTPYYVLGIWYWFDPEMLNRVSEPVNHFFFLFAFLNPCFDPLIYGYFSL
Kind of data set: The negative logarithm of the concentration of antagonist that inhibits 50% of the binding of 125 I-labeled leuprolide to the rat pituitary LHRH receptor. In outline: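 Competition binding to rat pituitary LHRH receptor with 125I-labeled leuprolide as radioligand; compounds dissolved in 10 mmol Tris buffer pH 7.4. Concentration inhibiting 50% of tracer binding determined and expressed as its negative logarithm (pKi). TFA salts unless indicated.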

Data set [3] is filed under the species Rattus norvegicus. Put plainly: The negative logarithm of the concentration of the antagonist that requires 2-fold higher concentration of the agonist to release LH from cultured rat pituitary cells. Type of data set: functional, cell-based. Particulars: Pituitary gland cell, read-out: pA2 (converted). Summed up: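 Cultured rat pituitary cells stimulated with LHRH agonist in presence of antagonist dissolved in 10 mmol Tris buffer pH 7.4; LH release measured. pA2 taken as negative log of antagonist concentration requiring 2-fold higher agonist concentration for LH release.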

The species entered for data set [4] is Rattus norvegicus. Kind of data set: Effective dose of the antagonist that gives 50% of the maximal release of histamine from rat peritoneal mast cells. Format: functional. The settings on record: read-out: ED50 (the source's name). Summed up:
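Mast cells from rat peritoneum; compounds dissolved in 5.6 mM glucose, 0.1% BSA in Dulbecco phosphate-buffered saline pH 7.4. Released histamine quantified by RIA kit; value is dose giving 50% of maximal histamine release, in µg/mL. Tested as TFA salts unless indicated.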

In general, solubility refers to how much of the substance goes into solution per volume. Usually Ki stands for a measure of affinity in units of concentration, obtained from inhibition or displacement. The low end stands for higher affinity, the high end for lower affinity. For the compound `CC(=O)N[C@H](Cc1ccc2ccccc2c1)C(=O)N[C@H](Cc1ccc(Cl)cc1)C(=O)N[C@H](Cc1cccnc1)C(=O)N[C@@H](CO)C(=O)N[C@@H](Cc1ccc(O)cc1)C(=O)N[C@H](CCCNC(N)=O)C(=O)N[C@@H](CC(C)C)C(=O)N[C@@H](CCCNC(=N)N)C(=O)N1CCC[C@H]1C(=O)N[C@H](C)C(N)=O` (Ac-[d2Nal][dPhe(4-Cl)][d3Pal]SY[dCit]LRP[dA]-NH2), the solubility in data set [1] is less than 1 mg/mL. The Ki in data set [2] was 0.117 nM. Regarding `COc1ccc(C(=O)CC[C@@H](NC(=O)[C@H](CCCN=C(N)N)NC(=O)[C@H](CO)NC(=O)[C@@H](Cc2cccnc2)NC(=O)[C@@H](Cc2ccc(Cl)cc2)NC(=O)[C@@H](Cc2ccc3ccccc3c2)NC(C)=O)C(=O)N[C@@H](CC(C)C)C(=O)N[C@@H](CCCN=C(N)N)C(=O)N2CCC[C@H]2C(=O)N[C@H](C)C(N)=O)cc1` (Ac-[d2Nal][dPhe(4-Cl)][d3Pal]SR[dNva(5-oxo-5-(4-MeOPh))]LRP[dA]-NH2) [listing 1 of 2 here], in the data set listed under Rattus norvegicus [3], the Kb was 0.00871 nM. In data set [2], this compound showed a Ki of 0.0525 nM. `CC(=O)N[C@H](Cc1ccc2ccccc2c1)C(=O)N[C@H](Cc1ccc(Cl)cc1)C(=O)N[C@H](Cc1cccnc1)C(=O)N[C@@H](CO)C(=O)N[C@@H](Cc1ccc(O)cc1)C(=O)N[C@H](CCCNC(N)=O)C(=O)N[C@@H](CC(C)C)C(=O)N[C@@H](CCCN=C(N)N)C(=O)N1CCC[C@H]1C(=O)N[C@H](C)C(N)=O` (Ac-[d2Nal][dPhe(4-Cl)][d3Pal]SY[dCit]LRP[dA]-NH2) [listing 1 of 2 here]: in the data set filed under Rattus norvegicus [3], the Kb is 0.0355 nM.

For the compound `CC(=O)N[C@H](Cc1ccc2ccccc2c1)C(=O)N[C@H](Cc1ccc(Cl)cc1)C(=O)N[C@H](Cc1cccnc1)C(=O)N[C@@H](CO)C(=O)N(C)[C@@H](Cc1ccc(O)cc1)C(=O)N[C@H](CCCNC(N)=O)C(=O)N[C@@H](CC(C)C)C(=O)N[C@@H](CCCN=C(N)N)C(=O)N1CCC[C@H]1C(=O)N[C@H](C)C(N)=O` [listing 1 of 2 here], the EC50 in the data set filed under Rattus norvegicus [4] amounted to 1.65 mg/L (≈ 1.14 µM).

In the case of `CC(=O)N[C@H](Cc1ccc2ccccc2c1)C(=O)N[C@H](Cc1ccc(Cl)cc1)C(=O)N[C@H](Cc1cccnc1)C(=O)N[C@@H](CO)C(=O)N[C@@H](CCCCNC(=O)c1cccnc1)C(=O)N[C@H](CCCCNC(=O)c1cccnc1)C(=O)N[C@@H](CC(C)C)C(=O)N[C@@H](CCCCNC(C)C)C(=O)N1CCC[C@H]1C(=O)N[C@H](C)C(N)=O` (Ac-[d2Nal][dPhe(4-Cl)][d3Pal]SK(Nicotinoyl)[dK](Nicotinoyl)L[Lys(iPr)]P[dA]-NH2) [listing 1 of 2 here], the solubility in data set [1] was found to be 1.1 mg/mL (≈ 691 µM). Moreover, in the data set filed under Rattus norvegicus [3], the Kb was 0.0234 nM. Moreover, in data set [2], the Ki was 0.0617 nM. The corresponding values for `CC(=O)N[C@H](Cc1ccc(Cl)cc1)C(=O)N[C@H](Cc1ccc(Cl)cc1)C(=O)N[C@H](Cc1csc2ccccc12)C(=O)N[C@@H](CO)C(=O)N[C@@H](Cc1ccc(O)cc1)C(=O)N[C@H](CCCCN)C(=O)N[C@@H](CC(C)C)C(=O)N[C@@H](CCCN=C(N)N)C(=O)N1CCC[C@H]1C(=O)N[C@H](C)C(N)=O` [listing 1 of 2 here] are less than 0.1 mg/mL, 0.00646 nM and 0.0331 nM.

For `CC(=O)N[C@H](Cc1ccc2ccccc2c1)C(=O)N[C@H](Cc1ccc(Cl)cc1)C(=O)N[C@H](Cc1cccnc1)C(=O)N[C@@H](CO)C(=O)N[C@@H](CCCCNC(=O)c1cccnc1)C(=O)N[C@H](CCCCNC(=O)c1cccnc1)C(=O)N[C@@H](CC(C)C)C(=O)N[C@@H](CCCCNC(C)C)C(=O)N1CCC[C@H]1C(=O)N[C@H](C)C(N)=O` (Ac-[d2Nal][dPhe(4-Cl)][d3Pal]SK(Nicotinoyl)[dK](Nicotinoyl)L[Lys(iPr)]P[dA]-NH2) [listing 2 of 2 here], the EC50 in the data set filed under Rattus norvegicus [4] was 261 mg/L (≈ 164 µM). For the compound `COc1ccc(C(=O)CC[C@@H](NC(=O)[C@H](CCCN=C(N)N)NC(=O)[C@H](CO)NC(=O)[C@@H](Cc2cccnc2)NC(=O)[C@@H](Cc2ccc(Cl)cc2)NC(=O)[C@@H](Cc2ccc3ccccc3c2)NC(C)=O)C(=O)N[C@@H](CC(C)C)C(=O)N[C@@H](CCCN=C(N)N)C(=O)N2CCC[C@H]2C(=O)N[C@H](C)C(N)=O)cc1` (Ac-[d2Nal][dPhe(4-Cl)][d3Pal]SR[dNva(5-oxo-5-(4-MeOPh))]LRP[dA]-NH2) [listing 2 of 2 here], the EC50 in the data set listed under Rattus norvegicus [4] was 1.11 mg/L (≈ 0.747 µM). Same read-out and setting: the result for `CC(=O)N[C@H](Cc1ccc(Cl)cc1)C(=O)N[C@H](Cc1ccc(Cl)cc1)C(=O)N[C@H](Cc1csc2ccccc12)C(=O)N[C@@H](CO)C(=O)N(C)[C@@H](Cc1ccc(O)cc1)C(=O)N[C@H](CCCCN)C(=O)N[C@@H](CC(C)C)C(=O)N[C@@H](CCCN=C(N)N)C(=O)N1CCC[C@H]1C(=O)N[C@H](C)C(N)=O` (Ac-[dPhe(4-Cl)][dPhe(4-Cl)][dBta]S[NMeY][dK]LRP[dA]-NH2) [listing 1 of 2 here] reads less than 0.5 mg/L; that for `CC(=O)N[C@H](Cc1ccc2ccccc2c1)C(=O)N[C@H](Cc1ccc(Cl)cc1)C(=O)N[C@H](Cc1cccnc1)C(=O)N[C@@H](CO)C(=O)N(C)[C@@H](Cc1ccc(O)cc1)C(=O)N[C@H](CCCCNC(=O)c1cccnc1)C(=O)N[C@@H](CC(C)C)C(=O)N[C@@H](CCCCNC(C)C)C(=O)N1CCC[C@H]1C(=O)N[C@H](C)C(N)=O` (Ac-[d2Nal][dPhe(4-Cl)][d3Pal]S[NMeY][dK](Nicotinoyl)L[Lys(iPr)]P[dA]-NH2) [listing 1 of 2 here], 10 mg/L (≈ 6.51 µM); that for `CC(=O)N[C@H](Cc1ccc2ccccc2c1)C(=O)N[C@H](Cc1ccc(Cl)cc1)C(=O)N[C@H](Cc1cccnc1)C(=O)N[C@@H](CO)C(=O)N[C@@H](Cc1ccc(O)cc1)C(=O)N[C@H](CCCNC(N)=O)C(=O)N[C@@H](CC(C)C)C(=O)N[C@@H](CCCN=C(N)N)C(=O)N1CCC[C@H]1C(=O)N[C@H](C)C(N)=O` (Ac-[d2Nal][dPhe(4-Cl)][d3Pal]SY[dCit]LRP[dA]-NH2) [listing 2 of 2 here], 1.11 mg/L (≈ 0.776 µM).

In data set [1], `CC(=O)N[C@H](Cc1ccc2ccccc2c1)C(=O)N[C@H](Cc1ccc(Cl)cc1)C(=O)N[C@H](Cc1cccnc1)C(=O)N[C@@H](CO)C(=O)N(C)[C@@H](Cc1ccc(O)cc1)C(=O)N[C@H](CCCNC(N)=O)C(=O)N[C@@H](CC(C)C)C(=O)N[C@@H](CCCN=C(N)N)C(=O)N1CCC[C@H]1C(=O)N[C@H](C)C(N)=O` [listing 2 of 2 here] displayed a solubility of 12 mg/mL (≈ 8300 µM). In the data set filed under Rattus norvegicus [3], the Kb was 0.0158 nM. Besides, in data set [2], the affinity, expressed as Ki, was 0.0135 nM.

As to `CC(=O)N[C@H](Cc1ccc(Cl)cc1)C(=O)N[C@H](Cc1ccc(Cl)cc1)C(=O)N[C@H](Cc1csc2ccccc12)C(=O)N[C@@H](CO)C(=O)N(C)[C@@H](Cc1ccc(O)cc1)C(=O)N[C@H](CCCCN)C(=O)N[C@@H](CC(C)C)C(=O)N[C@@H](CCCN=C(N)N)C(=O)N1CCC[C@H]1C(=O)N[C@H](C)C(N)=O` (Ac-[dPhe(4-Cl)][dPhe(4-Cl)][dBta]S[NMeY][dK]LRP[dA]-NH2) [listing 2 of 2 here], in data set [1], the solubility is greater than 25 mg/mL. Also, the Kb in the data set listed under Rattus norvegicus [3] was 0.00501 nM. In addition, the Ki in data set [2] is 0.0234 nM.

For `CC(=O)N[C@H](Cc1ccc2ccccc2c1)C(=O)N[C@H](Cc1ccc(Cl)cc1)C(=O)N[C@H](Cc1cccnc1)C(=O)N[C@@H](CO)C(=O)N(C)[C@@H](Cc1ccc(O)cc1)C(=O)N[C@H](CCCCNC(=O)c1cccnc1)C(=O)N[C@@H](CC(C)C)C(=O)N[C@@H](CCCCNC(C)C)C(=O)N1CCC[C@H]1C(=O)N[C@H](C)C(N)=O` (Ac-[d2Nal][dPhe(4-Cl)][d3Pal]S[NMeY][dK](Nicotinoyl)L[Lys(iPr)]P[dA]-NH2) [listing 2 of 2 here], the solubility in data set [1] is greater than 20 mg/mL. The Kb in the data set listed under Rattus norvegicus [3] is 0.00589 nM. For `CC(=O)N[C@H](Cc1ccc(Cl)cc1)C(=O)N[C@H](Cc1ccc(Cl)cc1)C(=O)N[C@H](Cc1csc2ccccc12)C(=O)N[C@@H](CO)C(=O)N[C@@H](Cc1ccc(O)cc1)C(=O)N[C@H](CCCCN)C(=O)N[C@@H](CC(C)C)C(=O)N[C@@H](CCCN=C(N)N)C(=O)N1CCC[C@H]1C(=O)N[C@H](C)C(N)=O` [listing 2 of 2 here], the EC50 in the data set listed under Rattus norvegicus [4] was 0.62 mg/L (≈ 0.43 µM).
